From ChEMBL document CHEMBL4346690, “Structure-activity relationship studies of (E)-3,4-dihydroxystyryl alkyl sulfones as novel neuroprotective agents based on improved antioxidant, anti-inflammatory activities and BBB permeability” (Eur J Med Chem, 2019)
The source made the active and inactive calls. The calls are words filed in the database; no cut-off is given here.

Experiments:
[1] = Cytotoxicity against […] BV2 cells assessed as cell viability at 0.625 to 40 uM after 24 hrs by MTS assay; format: cell-based; settings: read-out: Activity
Outline: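 Viability of BV2 cells read by MTS under the NO-assay conditions: 3 h compound (0.625–40 µM) pretreatment followed by LPS 100 ng mL−1 for 24 h.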

[2] = Antioxidant activity assessed as DPPH radical scavenging activity after 1 hr by […]; format: functional
Outline: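 DPPH (0.2 mM) in ethanol mixed with sample, kept 1 h at room temperature, absorbance read at 517 nm. Scavenging % = [1−(Ac−Ab)/A0]×100, where Ab is the sample in ethanol without DPPH and A0 is the ethanol+DPPH control. EC50 reported; vitamin C used as reference antioxidant; mean ± SD, n = 3.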

[3] = test system: PC-12; assay: Neuroprotection activity in rat PC12 cells assessed as reduction in 6-OHDA-induced cell damages at 10 uM preincubated for 3 hrs followed by H2O2 addition and measured after 24 hrs by MTT assay relative to control; format: functional, cell-based; settings: in the assay text read “6-OHDA addition” for “H2O2 addition”
Outline: (§1)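 PC12 cells plated at 2 × 10^5 cells mL−1 for 1 day, pretreated 3 h with compounds at 2.5, 5 or 10 µM, then 6-OHDA (final 250 µM) added for 24 h. Viability by MTT, absorbance 570 nm; untreated cells = 100%; mean ± SD, n = 3.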

[4] = test system: PC-12; assay: Neuroprotection activity in rat PC12 cells assessed as reduction in 6-OHDA-induced cell damages at 2.5 uM preincubated for 3 hrs followed by H2O2 addition and measured after 24 hrs by MTT assay relative to control; format: functional, cell-based; settings: in the assay text read “6-OHDA addition” for “H2O2 addition”; outline: as §1
[5] = Cytotoxicity against rat PC12 cells assessed as cell viability at 100 uM after 24 hrs by MTT assay; format: cell-based, PC-12; settings: read-out: Activity
Outline: (§2)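 Cells kept in high-glucose DMEM with 10% FBS and 1% PS at 37 °C, 5% CO2. Plated 1 day, then compounds for 24 h; viability by MTT at 100 µM as ODtreated/ODcontrol × 100%, untreated = 100%. Mean ± SD, n = 3.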

[6] = Anti-neuroinflammatory activity in […] BV2 cells assessed as reduction in LPS-induced NO production preincubated for 3 hrs followed by LPS stimulation for 24 hrs by Griess assay; format: functional, cell-based; settings: BV-2
Outline: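 BV2 microglia seeded 3 × 10^5 cells mL−1 for 1 day; compounds in medium added for 3 h, then LPS (final 100 ng mL−1) for a further 24 h. Supernatant mixed with Griess reagent, absorbance at 540 nm. Inhibition % from NO release of LPS-only, unstimulated and compound+LPS wells; IC50 reported; mean ± SD, n = 3.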

[7] = test system: PC-12; assay: Neuroprotection activity in rat PC12 cells assessed as reduction in H2O2-induced cell death preincubated for 3 hrs followed by H2O2 addition and measured after 3 hrs by MTS assay; format: functional, cell-based
Outline: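 PC12 cells plated at 2 × 10^5 cells mL−1 for 1 day, pretreated 3 h with compounds, then H2O2 (final 400 µM) for 3 h. Viability by MTS at 490 nm relative to untreated cells (100%); single-concentration tests at 2.5, 5, 10 µM and IC50 values; mean ± SD, n = 3.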

[8] = Cytotoxicity against […] BV2 cells assessed as cell viability at 100 uM after 24 hrs by MTT assay; format: cell-based; settings: read-out: Activity; outline: as §2
[9] = test system: PC-12; assay: Neuroprotection against H2O2-induced cell death in rat PC12 cells assessed as increase in cell viability at 5 uM preincubated for 3 hrs followed by H2O2 addition and measured after 3 hrs by MTS assay relative to CAPE; format: functional
Outline: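 PC12 cells plated at 2 × 10^5 cells/mL for 1 day, pretreated with compound (2.5, 5, 10 µM) for 3 h, then H2O2 added (final 400 µM) for 3 h. Viability read by MTS at 490 nm, untreated cells = 100%. Mean ± SD, n = 3.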

SMILES	viability at 24 h, up to 40 µM [1] [%]	EC50 [2] [µM]	Activity [3]	Activity [4]	viability at 24 h, 100 µM [5] [%]	IC50 [6] [µM]	IC50 [7] [µM]	viability at 24 h, 100 µM [8] [%]	Activity [9] [%]
O=S(=O)(/C=C/c1ccc(O)c(O)c1)CCC1CCCC1	> 90	6.8	Active	Active	77.7	2.5	1.96	76.6	
O=S(=O)(/C=C/c1ccc(O)c(O)c1)CC1CC1	> 90	10.5	inactive		92.9	33.5	6.61	87.8	
O=C(/C=C/c1ccc(O)c(O)c1)OCCc1ccccc1 [CAFFEIC ACID PHENETHYL ESTER]	> 90	14.6	Active		85.1	6	2	69.3	
O=S(=O)(/C=C/c1ccc(O)c(O)c1)CC1CCCO1 (stereo not drawn)	> 90	10.5	inactive		98	54.6	27.1	93.9	
CCCCCCCCCCCCS(=O)(=O)/C=C/c1ccc(O)c(O)c1	> 90	8.5	Active	Active	28.2	6.6	2.27	25.2	
O=S(=O)(/C=C/c1ccc(O)c(O)c1)CCCCCCCO	> 90	5.9	Active	Active	91.8	14.3	9.91	72	
O=S(=O)(/C=C/c1ccc(O)c(O)c1)CCCCCCCCCCCO	> 90	22.6	Active	Active	100	13.3	24.1	50.4	
O=S(=O)(/C=C/c1ccc(O)c(O)c1)CCC1CCCCC1	> 90	9.8	Active	Active	94.9	11.3	2	62.6	
CCCCCS(=O)(=O)/C=C/c1ccc(O)c(O)c1	> 90	8.1	Active	Active	57.4	3.3	1.83	70.1	30
O=S(=O)(/C=C/c1ccc(O)c(O)c1)CC1CCCC1	> 90	9.4	Active	Active	85.4	15.8	2.19	72.7	
C=CCCCCCCCS(=O)(=O)/C=C/c1ccc(O)c(O)c1	> 90	6.9	Active	Active	74.7	8.3	1.9	71.9	30
CCCCCCCS(=O)(=O)/C=C/c1ccc(O)c(O)c1	> 90	7.1	Active	Active	85.7	8.5	1.33	52.5	
CCCCCCCCS(=O)(=O)/C=C/c1ccc(O)c(O)c1	> 90	6.4	Active	Active	73.6	7.6	1.45	63.6	
